DDE Tn7 FP inh – inhibitors of Tn7 peptide binding to human fibrin DD(E). P02675. FP displacement of FITC-Tn7 peptide from fibrin DD(E); 0% = median of compound wells per plate. inhibition, % at 8.3 µM. 370,000 compounds, 0.13% hits;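 active means inhibition above the mean of compounds falling within the control limits plus 3 SD of them, cut at about 14% in these data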;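 further: 0% = plate median of compound wells and 100% = 10 µM Aha-Tn7 peptide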
Target sequence (P02675 whole entry, looked up): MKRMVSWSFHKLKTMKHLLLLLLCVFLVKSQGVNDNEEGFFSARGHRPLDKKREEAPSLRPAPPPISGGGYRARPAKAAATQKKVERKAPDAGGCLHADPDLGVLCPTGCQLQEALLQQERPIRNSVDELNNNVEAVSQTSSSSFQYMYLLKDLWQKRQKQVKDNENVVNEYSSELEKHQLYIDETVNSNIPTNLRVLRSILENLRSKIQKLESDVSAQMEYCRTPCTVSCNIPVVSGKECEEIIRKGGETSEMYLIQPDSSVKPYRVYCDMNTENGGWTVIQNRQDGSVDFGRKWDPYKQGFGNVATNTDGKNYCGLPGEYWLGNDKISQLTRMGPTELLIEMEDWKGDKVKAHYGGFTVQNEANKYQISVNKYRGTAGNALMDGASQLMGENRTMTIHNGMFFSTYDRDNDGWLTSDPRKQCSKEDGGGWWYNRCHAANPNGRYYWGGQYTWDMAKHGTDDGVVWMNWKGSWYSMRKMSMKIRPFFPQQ
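assay system = human clot-derived fibrin DD(E) complex | quantity = Fibrin-DD(E) at 2 µM final | timing = 10 min preincubation, 3 h with tracer, room temperature | signal = fluorescence polarization | measure = percent inhibition | benchmarks = high control wells with 10 µM unlabelled Aha-Tn7 peptide (full inhibition) | replicates = singlicate testing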
MT1-MMP act inh – MT1-MMP (human) activation inhibition; 360,000 compounds, 0.061% hits; P50281; GFP/RFP ratio change, % at 20 µM; HT1080 RFP-PRO-GFP cells, GFP/RFP ratio fluorescence, overnight; percent of plate control window, DMSO zero;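 active means GFP/RFP ratio change of at least 30% with cell ATP level not reduced by more than half and red fluorescence within 50% of control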
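Material – HT1080 RFP-PRO-GFP cells · Control set – DMSO wells and RFP-L50D-GFP cells · Incubation – overnight cell settling, then overnight compound exposure, 37 °C, 5% CO2 · Compound dosing – single-point 20 µM compound, 1% DMSO · Read-out – GFP/RFP fluorescence ratio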
SKN-1 block – blocks SKN-1 activity in C. elegans. 360,000 compounds, 0.49% hits. inhibition, % at 21.8 µM. C. elegans VP596 Pgst-4::GFP/RFP ratio, acrylamide-induced, 24 h;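 active means interference check ratio from 0.5 to 1.5 plus GFP to RFP signal ratio inhibition reaching or exceeding a fixed threshold, cut at about 30% in these data, passing the limit was not always enough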
DDE Tn6 FP inh – inhibitors of Tn6 peptide binding to human fibrin DD(E) | P02675 | 370,000 compounds, 0.21% hits | AID 720509 | inhibition, % at 8.3 µM | Fibrin DD(E) TRITC-Tn6 fluorescence polarization displacement;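 active means inhibition above a per-campaign cutoff: mean of compounds within control limits plus 3 SD, cut at about 15% in these data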;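 further: 0% = median of all compound wells on the plate and 100% = blocking peptide control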
* = called active by the depositor. Hits are enriched below; roughly 0.84% of the tested compounds scored in any of these assays.

What do the screens show for `Brc1ccc(-c2csc(N/N=C/c3ccco3)n2)cc1`?
DDE Tn7 FP inh: -11; MT1-MMP act inh: 2; SKN-1 block: 65*; DDE Tn6 FP inh: 0

What do the screens show for `O=C(NCc1ccc(Cl)cc1)c1ccc(-c2ccc(F)c(F)c2)c2ccoc12`?
DDE Tn7 FP inh: -4; MT1-MMP act inh: 2; SKN-1 block: 36*; DDE Tn6 FP inh: 2

How did CCOc1ccccc1NC(=O)Cn1c(=O)oc2cc(Cl)ccc21 do in these assays?
DDE Tn7 FP inh: 2; MT1-MMP act inh: -1; SKN-1 block: 35*; DDE Tn6 FP inh: -4

Results for COc1ccc(OCCSc2ncccn2)cc1 ?
DDE Tn7 FP inh: 1; MT1-MMP act inh: 0; SKN-1 block: -4; DDE Tn6 FP inh: 5

What do the screens show for `C=CCN1C(=O)C(Cc2ccc(OCC)cc2)S/C1=N\N=C\c1cccs1` (stereo not given)?
DDE Tn7 FP inh: 3; MT1-MMP act inh: -2; SKN-1 block: -2; DDE Tn6 FP inh: -6

Results for Cc1cccc(/C(N)=N/OC(=O)c2ccc(Cl)cc2Cl)c1 ?
DDE Tn7 FP inh: 2; MT1-MMP act inh: -1; SKN-1 block: -9; DDE Tn6 FP inh: -3

Results for O=c1c2ccccc2sc2ccccc12 ?
DDE Tn7 FP inh: 1; MT1-MMP act inh: -8; SKN-1 block: 43*; DDE Tn6 FP inh: -14

What do the screens show for `COCCNC(=O)CC(c1ccccc1)c1ccccc1`?
DDE Tn7 FP inh: 9; MT1-MMP act inh: 2; SKN-1 block: 36*; DDE Tn6 FP inh: -1

What do the screens show for `CCCCNC(=O)c1cnc(Cc2c[nH]c3ccccc23)c(I)c1`?
DDE Tn7 FP inh: -6; MT1-MMP act inh: 1; SKN-1 block: 18; DDE Tn6 FP inh: 1

How did Cc1c(N2C(=O)/C(=C\c3ccc(N(C)C)cc3)N(C)C2=S)c(=O)n(-c2ccccc2)n1C do in these assays?
DDE Tn7 FP inh: -13; MT1-MMP act inh: -68; SKN-1 block: 64*; DDE Tn6 FP inh: 0

How did O=S(=O)(c1ccc(Br)cc1Cl)N1CCN(CCO)CC1 do in these assays?
DDE Tn7 FP inh: 10; MT1-MMP act inh: 0; SKN-1 block: 3; DDE Tn6 FP inh: 0

What do the screens show for `Cc1nccc(-c2sc(-c3cccs3)nc2C)n1`?
DDE Tn7 FP inh: 6; MT1-MMP act inh: -1; SKN-1 block: 39*; DDE Tn6 FP inh: -2

Results for Clc1ccc(-c2csc(N/N=C/c3ccco3)n2)cc1 ?
DDE Tn7 FP inh: -4; MT1-MMP act inh: 0; SKN-1 block: 91*; DDE Tn6 FP inh: 1

What do the screens show for `CCCCNc1ccc2c(c1)OC[C@H](Cc1ccccc1)NS2(=O)=O`?
DDE Tn7 FP inh: 13; DDE Tn6 FP inh: -5

How did COC(=O)Cc1nnn2c1[C@H](C)[C@@H](OC)c1cccc(Cl)c1-2 do in these assays?
DDE Tn7 FP inh: -9; DDE Tn6 FP inh: 1

How did FCCCOc1ccc(-c2nccc(-c3ccccn3)n2)cc1 do in these assays?
DDE Tn7 FP inh: 0; MT1-MMP act inh: -1; SKN-1 block: 66*; DDE Tn6 FP inh: 3

Results for CCOC(=O)C1(CCc2ccccc2)CCN(C(=O)CCn2cncn2)CC1 ?
DDE Tn7 FP inh: -5; MT1-MMP act inh: -4; SKN-1 block: -10; DDE Tn6 FP inh: 5

How did Cc1ccc(C)c(N2CCN(C(c3ccc(N(C)C)cc3)c3nnnn3C(C)(C)C)CC2)c1 (stereo not given) do in these assays?
DDE Tn7 FP inh: 2; MT1-MMP act inh: -7; SKN-1 block: 46*; DDE Tn6 FP inh: -3

What do the screens show for `O=C(Nc1nc(-c2ccccc2)ns1)c1cccs1`?
DDE Tn7 FP inh: -6; MT1-MMP act inh: -2; SKN-1 block: 27; DDE Tn6 FP inh: -4

What do the screens show for `COc1ccc([C@@]23CCN=C2c2[nH]c4ccccc4c2CCN3)c(N)c1`?
DDE Tn7 FP inh: 0; DDE Tn6 FP inh: 3

How did CSc1ccc(-c2cc(=O)c3ccccc3o2)cc1 do in these assays?
DDE Tn7 FP inh: -6; SKN-1 block: 47*; DDE Tn6 FP inh: -3

How did COc1ccc(N(CC(=O)NCc2ccccc2Cl)S(=O)(=O)c2c(C)noc2C)cc1 do in these assays?
DDE Tn7 FP inh: 2; MT1-MMP act inh: 0; SKN-1 block: -11; DDE Tn6 FP inh: -7

What do the screens show for `CCn1cc(C(=O)OCC(=O)NCc2ccc3c(c2)OCO3)c(=O)c2ccc(C)nc21`?
DDE Tn7 FP inh: 0; MT1-MMP act inh: 3; SKN-1 block: 35*; DDE Tn6 FP inh: 13

How did Cc1cccc(-c2cccc3c4c([nH]c23)[C@@H]2C[C@H](N(C)C(=O)C3CCCCC3)[C@H]([C@H](C)O)CN2CC4)c1 do in these assays?
DDE Tn7 FP inh: -9; DDE Tn6 FP inh: 3

What do the screens show for `CCN1C(=O)/C(=C2/C=Cc3ccccc3N2CC)SC1=S`?
DDE Tn7 FP inh: 8; MT1-MMP act inh: 18; SKN-1 block: 20; DDE Tn6 FP inh: 1

How did c1ccc(N=Nc2ccc(C3=NCCO3)cc2)cc1 do in these assays?
DDE Tn7 FP inh: -6; MT1-MMP act inh: 4; SKN-1 block: 53*; DDE Tn6 FP inh: 2

What do the screens show for `CCCCN1C(=O)C(CC(=O)NCCCN(C)C)CC(C(=O)N2CCOCC2)=C1C` (stereo not given)?
DDE Tn7 FP inh: 3; MT1-MMP act inh: 0; SKN-1 block: 4; DDE Tn6 FP inh: -1

Results for COc1ccc(S(=O)(=O)N2CC(C(=O)O)Oc3ccccc32)cc1 (stereo not given) ?
DDE Tn7 FP inh: -9; MT1-MMP act inh: -3; SKN-1 block: 31*; DDE Tn6 FP inh: -2

What do the screens show for `CCNC(=O)C1(C)CCN(C(=O)c2ccc(-c3ccccc3)cc2)C1` (stereo not given)?
DDE Tn7 FP inh: -2; MT1-MMP act inh: 7; SKN-1 block: -2; DDE Tn6 FP inh: 6

What do the screens show for `Nc1ccc2c(c1)sc1ccccc12`?
DDE Tn7 FP inh: 6; MT1-MMP act inh: 2; SKN-1 block: 54*; DDE Tn6 FP inh: 0

Results for COCCN(CC1CCCN(C2Cc3ccccc3C2)C1)C(=O)c1cccc(C)c1 (stereo not given) ?
DDE Tn7 FP inh: 4; MT1-MMP act inh: -3; SKN-1 block: 3; DDE Tn6 FP inh: 6

Results for c1ccc2nc(-c3ccc(-n4ccnc4)cc3)ccc2c1 ?
DDE Tn7 FP inh: 4; MT1-MMP act inh: 5; SKN-1 block: 66*; DDE Tn6 FP inh: 0

How did COC(=O)c1sccc1NC(=S)Nc1cc(C)ccc1OC do in these assays?
DDE Tn7 FP inh: 13; MT1-MMP act inh: 4; SKN-1 block: 7; DDE Tn6 FP inh: -6

Results for Cc1cc(=O)[nH]c(SCC(=O)NCC2CCCO2)n1 (stereo not given) ?
DDE Tn7 FP inh: -2; MT1-MMP act inh: 1; SKN-1 block: 15; DDE Tn6 FP inh: 3

What do the screens show for `C[n+]1c(-c2ccccc2)cc2c(=Cc3ccc([N+](=O)[O-])cc3)c3ccccc3n21`?
DDE Tn7 FP inh: 0; MT1-MMP act inh: 2; SKN-1 block: -7; DDE Tn6 FP inh: -1
